Test results from ChEMBL document CHEMBL4270541, “Synthesis and antimicrobial evaluation of amino sugar-based naphthoquinones and isoquinoline-5,8-diones and their halogenated compounds” (Eur J Med Chem, 2018).
≈ marks a conversion by molar mass, not a printed value. Calls of active or inactive are those of the source. The calls are words filed in the database; no cut-off is given here.

What was measured:
[1] = system: Escherichia coli; assay: Antimicrobial activity against Escherichia coli INCQS 00033 ATCC 25922 after 24 hrs by microdilution assay; type: functional; conditions: ATCC 25922 INCQS 00033, 24 h
[2] = system: Staphylococcus simulans; assay: Antimicrobial activity against Staphylococcus simulans INCQS 00254 ATCC 27851 assessed as zone of inhibition at 5 mg/ml after 18 to 24 hrs by disc diffusion method; type: functional; conditions: read-out: IZ
[3] = system: Escherichia coli; assay: Bactericidal activity against Escherichia coli INCQS 00033 ATCC 25922 incubated for 24 hrs followed by transfer of microbial suspension to agar plates and measured after 24 hrs post transfer by resazurin dye-based colorimetric analysis; type: functional; conditions: ATCC 25922 INCQS 00033, 24 h, read-out: MBC99.9
How it was run: (§1)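 For MBC, 10 µL from each clear MIC well was plated on agar and incubated 24 h at 37°C. MBC is the minimum concentration inhibiting 99.9% of growth. […] Triplicate.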

[4] = system: Staphylococcus epidermidis; assay: Antimicrobial activity against Staphylococcus epidermidis INCQS 00016 ATCC 12228 at 256 ug/ml after 24 hrs by microdilution assay; type: functional, organism-based; conditions: ATCC 12228 INCQS 00016
[5] = system: Pseudomonas aeruginosa; assay: Antimicrobial activity against Pseudomonas aeruginosa INCQS 00099 ATCC 27853 assessed as zone of inhibition at 5 mg/ml after 18 to 24 hrs by disc diffusion method; type: functional; conditions: read-out: IZ
[6] = system: Staphylococcus aureus; assay: Antimicrobial activity against Staphylococcus aureus INCQS 00015 ATCC 25923 at 256 ug/ml after 24 hrs by microdilution assay; type: functional, organism-based
[7] = system: Escherichia coli; assay: Antimicrobial activity against Escherichia coli INCQS 00033 ATCC 25922 assessed as zone of inhibition at 5 mg/ml after 18 to 24 hrs by disc diffusion method; type: functional; conditions: ATCC 25922 INCQS 00033, read-out: IZ
[8] = system: Staphylococcus aureus; assay: Antimicrobial activity against Staphylococcus aureus INCQS 00015 ATCC 25923 assessed as zone of inhibition at 5 mg/ml after 18 to 24 hrs by disc diffusion method; type: functional; conditions: read-out: IZ
[9] = system: Pseudomonas aeruginosa; assay: Antimicrobial activity against Pseudomonas aeruginosa INCQS 00099 ATCC 27853 after 24 hrs by microdilution assay; type: functional; conditions: INCQS 00099 ATCC 27853, 24 h
[10] = system: Staphylococcus epidermidis; assay: Antimicrobial activity against Staphylococcus epidermidis INCQS 00016 ATCC 12228 assessed as zone of inhibition at 5 mg/ml after 18 to 24 hrs by disc diffusion method; type: functional; conditions: ATCC 12228 INCQS 00016, read-out: IZ
[11] = system: Staphylococcus simulans; assay: Antimicrobial activity against Staphylococcus simulans INCQS 00254 ATCC 27851 at 256 ug/ml after 24 hrs by microdilution assay; type: functional, organism-based
[12] = system: Staphylococcus aureus; assay: Antimicrobial activity against methicillin-resistant Staphylococcus aureus BMB9393 at 256 ug/ml after 24 hrs by microdilution assay; type: functional, organism-based
[13] = system: Escherichia coli; assay: Ratio of MBC99.9 to MIC for Escherichia coli INCQS 00033 ATCC 25922; type: functional, ATCC 25922 INCQS 00033
How it was run: (§2)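 MBC/MIC ratio from the 24 h, 37°C microdilution MIC and the agar-plating MBC (99.9% growth inhibition). A ratio ≤2 was classed as bactericidal and ≥4 as bacteriostatic.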

[14] = system: Pseudomonas aeruginosa; assay: Bactericidal activity against Pseudomonas aeruginosa INCQS 00099 ATCC 27853 incubated for 24 hrs followed by transfer of microbial suspension to agar plates and measured after 24 hrs post transfer by resazurin dye-based colorimetric analysis; type: functional; conditions: INCQS 00099 ATCC 27853, 24 h, read-out: MBC99.9; how it was run: as §1
[15] = system: Enterococcus faecalis; assay: Antimicrobial activity against Enterococcus faecalis INCQS 00234 ATCC 29212 assessed as zone of inhibition at 5 mg/ml after 18 to 24 hrs by disc diffusion method; type: functional; conditions: ATCC 29212 INCQS 00234, read-out: IZ
[16] = system: Staphylococcus aureus; assay: Antimicrobial activity against methicillin-resistant Staphylococcus aureus BMB9393 assessed as zone of inhibition at 5 mg/ml after 18 to 24 hrs by disc diffusion method; type: functional; conditions: read-out: IZ
[17] = system: Staphylococcus simulans; assay: Bactericidal activity against Staphylococcus simulans INCQS 00254 ATCC 27851 at 256 ug/ml incubated for 24 hrs followed by transfer of microbial suspension to agar plates and measured after 24 hrs post transfer by resazurin dye-based colorimetric analysis; type: functional, organism-based; how it was run: as §1
[18] = Hemolytic activity against human erythrocytes assessed as hemolysis at 200 ug/ml after 3 hrs by spectrophotometric analysis relative to control; type: ADME, cell-based, Erythrocyte; conditions: read-out: Activity
How it was run: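 Erythrocytes collected in citrate tubes, washed three times with PBS pH 7.4 by centrifugation and resuspended in PBS. Incubated with compounds at 200 µg/mL for 3 h at 37°C. Released hemoglobin was read in the supernatant at 545 nm against 1% Triton X-100 (complete lysis) and 1% DMSO (negative control). Below 10% hemolysis was taken as hemocompatible. Three independent experiments.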

[19] = system: Staphylococcus epidermidis; assay: Bactericidal activity against Staphylococcus epidermidis INCQS 00016 ATCC 12228 at 256 ug/ml incubated for 24 hrs followed by transfer of microbial suspension to agar plates and measured after 24 hrs post transfer by resazurin dye-based colorimetric analysis; type: functional, organism-based; conditions: ATCC 12228 INCQS 00016; how it was run: as §1
[20] = system: Pseudomonas aeruginosa; assay: Ratio of MBC99.9 to MIC for Pseudomonas aeruginosa INCQS 00099 ATCC 27853; type: functional; how it was run: as §2
[21] = system: Klebsiella pneumoniae; assay: Antimicrobial activity against Klebsiella pneumoniae INCQS 00083 ATCC 4352 assessed as zone of inhibition at 5 mg/ml after 18 to 24 hrs by disc diffusion method; type: functional; conditions: read-out: IZ
[22] = system: Proteus mirabilis; assay: Antimicrobial activity against Proteus mirabilis INCQS 00095 ATCC 15290 assessed as zone of inhibition at 5 mg/ml after 18 to 24 hrs by disc diffusion method; type: functional; conditions: read-out: IZ
[23] = system: Staphylococcus aureus; assay: Bactericidal activity against Staphylococcus aureus INCQS 00015 ATCC 25923 at 256 ug/ml incubated for 24 hrs followed by transfer of microbial suspension to agar plates and measured after 24 hrs post transfer by resazurin dye-based colorimetric analysis; type: functional, organism-based; how it was run: as §1
[24] = system: Staphylococcus aureus; assay: Bactericidal activity against methicillin-resistant Staphylococcus aureus BMB9393 at 256 ug/ml incubated for 24 hrs followed by transfer of microbial suspension to agar plates and measured after 24 hrs post transfer by resazurin dye-based colorimetric analysis; type: functional, organism-based
How it was run: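 From MIC wells with no visible growth, 10 µL is transferred to agar plates and incubated 24 h at 37°C. MBC is the minimum concentration inhibiting 99.9% of growth. […] Triplicate.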

| Compound | MIC [1] | zone of inhibition at 5000 µg/mL [2] | MBC [3] | Activity [4] | zone of inhibition at 5000 µg/mL [5] | Activity [6] | zone of inhibition at 5000 µg/mL [7] | zone of inhibition at 5000 µg/mL [8] | MIC [9] | zone of inhibition at 5000 µg/mL [10] | Activity [11] | Activity [12] | Ratio [13] | MBC [14] | zone of inhibition at 5000 µg/mL [15] | zone of inhibition at 5000 µg/mL [16] | Activity [17] | hemolysis at 3 h, 200 ug/ml [18] | Activity [19] | zone of inhibition at 5000 µg/mL [21] | also measured |
| --- | --- | --- | --- | --- | --- | --- | --- | --- | --- | --- | --- | --- | --- | --- | --- | --- | --- | --- | --- | --- | --- |
| CO[C@@H]1O[C@H](CNC2=C(Br)C(=O)c3ccccc3C2=O)[C@H]2OC(C)(C)O[C@@H]12 | 32 µg/mL (≈ 73 µM) | 8 mm | 32 µg/mL (≈ 73 µM) | inactive | 13 mm | inactive | 16 mm | 8 mm | 64 µg/mL (≈ 146 µM) | 10 mm | inactive | inactive | 1 | 34 µg/mL (≈ 77.6 µM) | 0 mm | 0 mm | inactive | < 10% | inactive | 0 mm | Ratio [20]: 1; zone of inhibition at 5000 µg/mL [22]: 0 mm; Activity [23]: inactive; Activity [24]: inactive |
| COC(=O)c1c(C)nc(C)c2c1C(=O)C(Br)=C(NC[C@H]1O[C@@H](OC)[C@@H]3OC(C)(C)O[C@@H]31)C2=O | 8 µg/mL (≈ 15.2 µM) | 0 mm | 8 µg/mL (≈ 15.2 µM) | inactive | 17 mm | inactive | 17 mm | 13 mm | 8 µg/mL (≈ 15.2 µM) | 11 mm | inactive | inactive | 1 | 8 µg/mL (≈ 15.2 µM) | 0 mm | 12 mm | inactive | < 10% | inactive | 0 mm | Ratio [20]: 1; zone of inhibition at 5000 µg/mL [22]: 0 mm; Activity [23]: inactive; Activity [24]: inactive |
| CO[C@@H]1O[C@H](CNC2=C(Cl)C(=O)c3ccccc3C2=O)[C@H]2OC(C)(C)O[C@@H]12 | 8 µg/mL (≈ 20.3 µM) | 7 mm | 8 µg/mL (≈ 20.3 µM) | inactive | 9 mm | inactive | 10 mm | 0 mm | 32 µg/mL (≈ 81.3 µM) | 9 mm | inactive | inactive | 1 | 32 µg/mL (≈ 81.3 µM) | 0 mm | 0 mm | inactive | < 10% | inactive | 0 mm | zone of inhibition at 5000 µg/mL [22]: 0 mm; Activity [23]: inactive; Activity [24]: inactive |
| CC1(C)O[C@H]2[C@@H](O1)[C@@H](CNC1=C(Cl)C(=O)c3ccccc3C1=O)O[C@@H]1OC(C)(C)O[C@@H]12 | 16 µg/mL (≈ 35.6 µM) | 0 mm | 16 µg/mL (≈ 35.6 µM) | inactive | 13 mm | inactive | 12 mm | 9 mm | 32 µg/mL (≈ 71.1 µM) | 8 mm | inactive | inactive | 1 | 32 µg/mL (≈ 71.1 µM) | 0 mm | 0 mm | inactive | < 10% | inactive | 0 mm | Ratio [20]: 1; zone of inhibition at 5000 µg/mL [22]: 0 mm; Activity [23]: inactive; Activity [24]: inactive |
| CC1(C)O[C@H]2O[C@H](CNC3=C(Cl)C(=O)c4ccccc4C3=O)[C@H](O)[C@H]2O1 | 4 µg/mL (≈ 10.5 µM) | 13 mm | 4 µg/mL (≈ 10.5 µM) | inactive | 21 mm | inactive | 17 mm | 14 mm | 8 µg/mL (≈ 21.1 µM) | 15 mm | inactive | inactive | 1 | 8 µg/mL (≈ 21.1 µM) | 0 mm | 0 mm | inactive | 10.1 to 14.4% | inactive | 0 mm | Ratio [20]: 1; zone of inhibition at 5000 µg/mL [22]: 0 mm; Activity [23]: inactive; Activity [24]: inactive |
| CC1(C)O[C@H]2O[C@H](CNC3=C(Br)C(=O)c4ccccc4C3=O)[C@H](O)[C@H]2O1 | 16 µg/mL (≈ 37.7 µM) | 9 mm | 16 µg/mL (≈ 37.7 µM) | inactive | 16 mm | inactive | 12 mm | 8 mm | 16 µg/mL (≈ 37.7 µM) | 10 mm | inactive | inactive | 1 | 16 µg/mL (≈ 37.7 µM) | 0 mm | 0 mm | inactive | < 10% | inactive | 0 mm | Ratio [20]: 1; zone of inhibition at 5000 µg/mL [22]: 0 mm; Activity [23]: inactive; Activity [24]: inactive |
